In ChEMBL document CHEMBL1150164, “New cytotoxic xenia diterpenoids from the Formosan soft coral Xenia umbellata” (2002) one finds EC50 data, which are given here for 7 compounds.

Structures are written as SMILES. In brackets after ≈: the same amount, converted by molar mass.

Common to all, as to format: functional
What all share (settings): read-out: ED50 (the source's name)

One assay has as its system HT-29. Description: Cytotoxicity against human HT-29 cells. An outline of the steps: (§1)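 In vitro cytotoxicity against cultured human tumour cell lines: A549 (lung adenocarcinoma) and HT-29 (colon adenocarcinoma), both obtained from a cell-line collection.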
The test system of the next assay is A549. Put plainly: Cytotoxicity against human A549 cells. An outline of the steps: as §1
Another assay concerns P388. Description: Cytotoxicity against mouse P388 cells. The method, boiled down: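 Murine P-388 lymphocytic leukaemia cells, supplied by an academic laboratory, were exposed to compounds in culture and cytotoxicity was measured in vitro.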

Take `C=C1CC[C@@H]2/C(=C\C=C\C(C)(C)O)COC(=O)[C@H]2C(=C)CCC1OO` (stereo partly specified): the EC50 with HT-29 is 8.31 µg/mL (≈ 23.8 µM); with A549, 4.77 µg/mL (≈ 13.7 µM); in the assay on P388 it was 0.04 µg/mL (≈ 0.115 µM).

Turning to `C=C1CC/C=C(\C)CC[C@@H]2/C(=C\C=C\C(C)(C)O)[C@@H](OC)O[C@H](OC)[C@@H]12` [XENIBECIN], the EC50 in the assay with HT-29 was 12.5 µg/mL (≈ 34.5 µM); in the assay on A549, 13.4 µg/mL (≈ 37 µM); in the assay on P388 it was 3.96 µg/mL (≈ 10.9 µM).

As for `C=C1CC/C=C(\C)CC[C@@H]2/C(=C\C=C\C(C)(C)O)CO[C@H](O)[C@@H]12`, the results for the EC50 in the assay with HT-29, with A549 and with P388 were 12.9 µg/mL (≈ 40.5 µM), 4.85 µg/mL (≈ 15.2 µM) and 3.45 µg/mL (≈ 10.8 µM), respectively.

Consider `C=C1CC/C=C(\C)CC[C@@H]2/C(=C\CC3OC3(C)C)COC(=O)[C@@H]12` (stereo partly specified), for which the figures for the EC50 in the assay on HT-29, in the assay on A549 and in the assay on P388 were 21.1 µg/mL (≈ 66.7 µM), 11.2 µg/mL (≈ 35.4 µM) and 2.87 µg/mL (≈ 9.07 µM), respectively.

As for `C=C1CC[C@@H]2O[C@@]2(C)CC[C@H]2[C@H]1C(=O)O[C@@]2(/C=C/C=C(C)C)CO`, the EC50 with HT-29 is 5.33 µg/mL (≈ 16 µM); in the assay with A549, 18.8 µg/mL (≈ 56.6 µM); in the assay on P388, 3.66 µg/mL (≈ 11 µM).

On to `C=C1CC[C@@H]2O[C@@]2(C)CC[C@@H]2/C(=C\CC3OC3(C)C)COC(=O)[C@@H]12` (stereo partly specified), for which the EC50 was 7.77 µg/mL (≈ 23.4 µM) in the assay with HT-29, 11.6 µg/mL (≈ 34.9 µM) in the assay with A549 and 3.35 µg/mL (≈ 10.1 µM) in the assay with P388.

`C=C1CC[C@@H]2O[C@@]2(C)CC[C@H](/C(=C\CC2OC2(C)C)COC(C)=O)[C@H]1C(=O)OC` (stereo partly specified) [XENITACIN]: the EC50 in the assay on HT-29 amounted to 1.12 µg/mL (≈ 2.76 µM); in the assay with A549, 3.26 µg/mL (≈ 8.02 µM); in the assay on P388, 1.09 µg/mL (≈ 2.68 µM).
